# Bioassay records (PubChem)
# Shown are actives, neighbours in structure and some others; about 3.5% of the full set was active somewhere.
# PRMT1 inh – blocks human protein arginine methyltransferase 1 | AID 652257 | Q99873 | recombinant PRMT1, activity-based probe fluorescence polarization | inhibition, % at 2.79 µM | 370,000 tested, 1.3% active;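 active means inhibition above about 21% made by adding two undisclosed values, limit read from the data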
# Target sequence (Q99873 whole entry, looked up): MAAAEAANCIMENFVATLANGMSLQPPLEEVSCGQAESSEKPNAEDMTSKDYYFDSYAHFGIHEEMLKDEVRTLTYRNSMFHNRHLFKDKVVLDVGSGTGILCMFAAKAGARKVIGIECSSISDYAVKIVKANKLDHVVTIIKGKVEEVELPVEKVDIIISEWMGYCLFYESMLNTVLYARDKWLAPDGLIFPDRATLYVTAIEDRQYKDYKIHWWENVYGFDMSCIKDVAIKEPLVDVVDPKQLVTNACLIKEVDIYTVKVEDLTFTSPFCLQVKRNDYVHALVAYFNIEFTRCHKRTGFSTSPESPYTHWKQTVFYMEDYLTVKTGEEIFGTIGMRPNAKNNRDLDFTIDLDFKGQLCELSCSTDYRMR
# TCR CD3 inh – blocks the human TCR-CD3 interaction. 360,000 tested, 0.37% active. inhibition, % at 9.4 µM. AID 651800. TAMRA-labeled TCR probe fluorescence, biochemical; in the data active means inhibition above about 19%;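 further: recombinant mutant TCR 2C K166C tagged with TAMRA read by polarization; 0% = receptor in buffer alone and 100% = receptor with positive control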
# mABHD4 FP – inhibitors of mouse ABHD4 | Q8VD66 | purified mABHD4, FP-Rh probe fluorescence polarization | inhibition, % at 8.92 µM | 370,000 tested, 0.54% active;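 active means inhibition exceeding the mean over every tested compound plus 3 SD, cut at about 30% in these data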;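 further: 0% = plate median of compound wells and 100% = S159A mutant with DMSO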
# Target sequence (Q8VD66 whole entry, looked up): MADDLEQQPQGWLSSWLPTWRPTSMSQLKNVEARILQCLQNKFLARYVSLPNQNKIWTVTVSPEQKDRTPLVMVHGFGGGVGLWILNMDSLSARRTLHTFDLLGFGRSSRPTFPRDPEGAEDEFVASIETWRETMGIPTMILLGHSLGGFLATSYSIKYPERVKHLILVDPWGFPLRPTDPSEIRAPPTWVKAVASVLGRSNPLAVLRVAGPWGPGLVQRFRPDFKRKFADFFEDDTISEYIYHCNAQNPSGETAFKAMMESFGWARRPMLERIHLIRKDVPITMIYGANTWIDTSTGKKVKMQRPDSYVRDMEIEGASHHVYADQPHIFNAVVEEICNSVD
#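 Assay system: wild-type mouse ABHD4 protein; compound: single nominal dose of 8.92 µM, 0.89% DMSO final; schedule: 45 min + 60 min at 25 °C; measured by: FP readout, ex 525 nm / em 598 nm; evaluation: % inhibition of FP-Rh probe binding versus controls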
# HTRA1 inhibitor – inhibitors of human serine peptidase HTRA1. Q92743. recombinant HTRA1, FP-rhodamine activity-based probe, fluorescence polarization. inhibition, % at 5.96 µM. 340,000 tested, 0.5% active. AID 504803; in the data active means inhibition above about 36%;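 further: 0% = enzyme with DMSO and 100% = wells lacking enzyme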
# rCAG binder – binds r(CAG) RNA repeats; inhibition, % at 3 µM; r(CAG) RNA repeat, TO-PRO-1 dye displacement fluorescence; 370,000 tested, 1.3% active; AID 651821;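 active means inhibition above the plate cutoff, the mean of all test compounds on that plate plus 3 SD, cut at about 35% in these data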;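 further: 0% = DMSO alone and 100% = 100 µM mitoxantrone as full dye displacement; higher means more dye released from RNA so lower well fluorescence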
# SIAE inh – blocks human sialic acid acetylesterase; Q9HAT2; SIAE FP-Rh probe binding, fluorescence polarization; inhibition, % at 9.66 µM; 370,000 tested, 0.69% active; AID 1053197;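 active means inhibition above a cutoff: mean of compounds within the control limits plus 3 SD of those, cut at about 17% in these data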;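 further: 0% = plate median of compound wells and 100% = probe without SIAE protein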
# rCAG bind conf – r(CAG) RNA repeat binding, confirmation; TO-PRO-1 dye displacement fluorescence; AID 652065; 4,300 tested, 70% active; inhibition, % at 3 µM; shares compounds with rCAG binder;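 active means inhibition above a per-plate cutoff, the mean inhibition of sample wells plus 3 SD, cut at about 35% in these data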;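 further: loss of TO-PRO-1 fluorescence as compound displaces dye from 1x1 AA loop RNA; 0% = DMSO only wells and 100% = 100 µM mitoxantrone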
# DNA CAG counter – disrupts DNA CAG TO-PRO-1 complex, flagging rCAG hits; inhibition, % at 3 µM; d(CAG) DNA oligo TO-PRO-1 dye displacement, fluorescence; AID 652068; 4,300 tested, 94% active; shares compounds with rCAG binder;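 active means inhibition above its plate's cutoff, the mean test-well inhibition plus 3 SD, cut at about 4.8% in these data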;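 further: 0% = DNA dye mix with DMSO and 100% = 100 µM mitoxantrone; hits displace the dye from DNA and so lower well fluorescence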
# DNA CAG DR – counter-screen for rCAG binders: inhibitors of DNA CAG TO-PRO-1 complex; shares compounds with rCAG binder; DNA CAG/GTC duplex TO-PRO-1 dye displacement fluorescence; IC50, µM; 250 tested, 20% active; AID 686960; in the data active means IC50 below about 10 µM
# mABHD4 conf – ABHD4 (mouse) inhibition, FP confirmation; inhibition, % at 8.92 µM; purified mABHD4, FP-Rh probe fluorescence polarization; 1,800 tested, 55% active; shares compounds with mABHD4 FP; AID 720658;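 active means mean inhibition across replicates above the hit cutoff set in the primary screen, cut at about 30% in these data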;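 further: 0% = wild-type ABHD4 with DMSO and 100% = catalytically dead S159A mutant with DMSO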
# SIAE confirm – human SIAE inhibition, confirmation; 2,300 tested, 13% active; inhibition, % at 9.66 µM; SIAE FP-Rh activity-based probe, fluorescence polarization; shares compounds with SIAE inh;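 active means mean inhibition of the replicates above the hit cutoff set in the primary screen, cut at about 17% in these data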;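 further: 0% = SIAE with DMSO and probe and 100% = probe without SIAE; inhibitors lower polarization as more probe stays unbound to SIAE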
# The depositor's hits bear a star; i = inactive; nt = no result shown.
SMILES,PRMT1 inh,TCR CD3 inh,mABHD4 FP,HTRA1 inhibitor,rCAG binder,SIAE inh,rCAG bind conf,DNA CAG counter,SIAE confirm,others
O=C(c1ccc(Cl)c(Cl)c1)N1CCN(c2ccnc3cc(Cl)ccc23)CC1,-3,nt,-13,nt,nt,-5,nt,nt,nt,
COc1ccc(CCNC(=O)Nc2ccc3c(c2)[C@@]2(CC(=O)N(CC(C)C)C2c2ccccc2)C(=O)N3C)cc1OC (stereo partly specified),6,nt,7,nt,6,1,nt,nt,nt,
COCCn1c(-c2ccc(OC)cc2)nc2ccccc21,-3,-3,-2,4,-5,-3,nt,nt,nt,
Cc1cccc(NC(=S)N/N=C/c2c[nH]c3ccccc23)c1,4,1,8,25,36*,32*,23,14*,28*,
Cc1cccc[n+]1CC(=O)Nc1ccc([N+](=O)[O-])cc1,-3,8,-2,-1,-1,-2,nt,nt,nt,
COc1ccc(-c2csc(NC(=O)Nc3ccccc3)n2)cc1,1,-5,-2,13,40*,44*,14,16*,14,
COc1ccc(C2O[C@@H](C)[C@@H]3C(=O)N4CCc5c([nH]c6ccccc56)[C@@H]4C[C@@H]3N2C)cc1 (stereo partly specified),-2,4,5,nt,2,8,nt,nt,nt,
O=C(O)c1cccc(N/N=C/c2cc(Br)cc(Br)c2O)c1,5,14,56*,-1,95*,31*,83*,48*,3,mABHD4 conf=80*
CCN(CC)C(=O)CC[C@H]1CC[C@]2(CCCN(C(=O)c3ccccc3)C2)O1,2,nt,-3,nt,3,-23,nt,nt,nt,
CCC/C=C1/CCCOC(C(=O)NCc2ccccn2)(C(F)(F)F)C1 (stereo unspecified),1,5,8,-4,-1,3,nt,nt,nt,
COc1cc(/C=N/NC(=O)C(Cc2c[nH]c3ccccc23)NC(=O)OCC(C)C)cc([N+](=O)[O-])c1O (stereo unspecified),10,-2,36*,27,57*,55*,69*,25*,44*,mABHD4 conf=49*
C=CCN1C(=O)[C@@H](CC(=O)NCCCCc2ccccc2)[C@]2(C(=O)OC)CCCCC=C12,4,nt,-1,nt,0,4,nt,nt,nt,
O=C(NC(=S)Nc1cccc2c(O)cccc12)c1ccccc1[N+](=O)[O-],10,11,48*,8,39*,23*,12,7.3*,-4,mABHD4 conf=-11
CCc1cccc2c(/C=N/NC(=O)c3cccc(S(=O)(=O)Nc4ccccc4Cl)c3)c[nH]c12,2,-1,1,11,57*,36*,72*,31*,-1,DNA CAG DR=i
O=C(O)c1ccc(N/N=C/c2ccc(-c3ccc(Cl)cc3Cl)o2)cc1,7,6,57*,3,92*,18*,84*,51*,20*,mABHD4 conf=67*
Cc1ccc(NS(=O)(=O)c2cc([N+](=O)[O-])ccc2NNC(=S)Nc2cc(C)ccc2C)c(C)c1,5,3,-28,36,50*,31*,84*,44*,1,
CCN(CC)S(=O)(=O)c1ccc(N/N=C/c2ccccc2OCC(=O)O)c([N+](=O)[O-])c1,9,-1,35*,6,75*,4,75*,36*,nt,mABHD4 conf=44*
CC(=O)NC(=S)Nc1ccc(-c2nc3ccc(C)cc3s2)cc1,1,4,0,-2,4,6,nt,nt,nt,
COc1ccc(NC(=S)NNc2ccc([N+](=O)[O-])cc2S(=O)(=O)Nc2ccc(C)cc2C)cc1,24*,-4,39*,5,39*,47*,81*,45*,-5,mABHD4 conf=38*
Oc1ccccc1-c1nc2c3ccccc3c3ccccc3c2[nH]1,-1,4,-19,-21,56*,27*,39*,29*,-2,
Cc1ccc(C)c(OCC(=O)Nc2cc(C(=O)O)cc(C(=O)O)c2)c1,-4,1,2,1,2,0,nt,nt,nt,
COc1cc(CNc2cccc3[nH]c(C(F)(F)F)nc23)cc(OC)c1,3,-5,3,-10,44*,18*,35*,18*,8,
CCOC(=O)c1c(-c2ccccc2)csc1NC(=O)/C(C#N)=C/c1ccc(O)c(OC)c1,-4,-9,-9,-38,45*,19*,87*,60*,14,
COc1ccc(C2=NN(c3ccccc3)C(=O)/C2=C\c2ccc(O)c(OC)c2)cc1,2,4,4,8,57*,19*,66*,29*,5,
CCOC(=O)[C@]12CCCCC/C=C\1N(CCc1ccc(Cl)cc1)C(=O)[C@H]2CC(=O)N1CCN(C(=O)c2ccco2)CC1,4,nt,5,nt,6,6,nt,nt,nt,
SMILES,PRMT1 inh,TCR CD3 inh,mABHD4 FP,HTRA1 inhibitor,rCAG binder,SIAE inh,rCAG bind conf,DNA CAG counter,SIAE confirm,others
COc1ccc2[nH]c3c(C)c4ccncc4c(C)c3c2c1,-5,-5,32*,22,37*,21*,25,27*,20*,mABHD4 conf=57*
C/C(=N/Nc1ccc(C(=O)O)cc1)c1ccc2c(c1)Nc1ccccc1S2,13,7,56*,23,45*,17*,81*,41*,28*,mABHD4 conf=81*
Cc1cc(N/N=C/c2ccc(O)c(C)c2O)nc(-c2ccccc2O)n1,1,3,-22,19,62*,36*,53*,24*,2,
O=C(CSc1ccc(Cl)cc1)NC1=NN(c2ccccc2)C(=O)C1,1,0,21,5,55*,25*,27,10*,-3,
O=[N+]([O-])c1cc(/C=N/Nc2nc3ccccc3[nH]2)c(O)cc1O,1,-1,49*,nt,36*,23*,29,13*,22*,mABHD4 conf=72*
CCn1c(C(=O)O)c(CC(=O)Nc2ccccc2F)c2ccccc21,0,11,-2,-4,9,6,nt,nt,nt,
Cc1c(Br)c(=O)oc2c(Br)c(O)ccc12,-1,2,2,1,-2,-4,nt,nt,nt,
N#Cc1ccc(C(C(=O)NC2CCCCC2)n2c(=O)c(-c3cc4ccccc4[nH]3)nc3ccccc32)cc1 (stereo unspecified),2,-4,-14,nt,19,-17,nt,nt,nt,
COc1ccc(C2CCC3(CCC(=O)N3CCO)CC2)cc1 (stereo unspecified),-3,nt,-1,nt,-1,6,nt,nt,nt,
